Columns and labels:
Assay type in all cases: functional
Mus musculus [1] = assay: Inhibition of the Mouse PBQ Writhing at a dose of 20 mg/kg ip afer 20 min; conditions: route intraperitoneal
How it was run: (§1)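 Mouse phenylbenzoquinone (PBQ) writhing test. Test drug is given sc, ip or iv at the stated pretreatment time before PBQ injection. Mice are placed in individual observation boxes, and total writhes per group are counted over the following 15 min. Vehicle is emulphor/ethanol/saline (1:1:18), diluted from a 1:1 emulphor/ethanol stock, and vehicle-injected controls are run. Result is % inhibition of writhing versus vehicle controls.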

Mus musculus [2] = assay: Inhibition of the Mouse PBQ Writhing at a dose of 20 mg/kg sc after 15 min; conditions: 0.25 h, route subcutaneous; how it was run: as §1
Mus musculus [3] = assay: Compound was tested at a dose of 20 mg/kg administered subcutaneously for a pretreatment time of 60 min for analgesic activity using phenylbenzoquinone (PBQ); conditions: route subcutaneous; how it was run: as §1
Mus musculus [4] = assay: Compound was tested at a dose of 20 mg/kg administered subcutaneously for a pretreatment time of 15 min for analgesic activity using phenylbenzoquinone (PBQ); conditions: route subcutaneous; how it was run: as §1
Mus musculus [5] = assay: Compound was tested at a dose of 20 mg/kg administered intraperitoneally for a pretreatment time of 20 min for analgesic activity using phenyl benzoquinone; conditions: route intraperitoneal; how it was run: as §1
Mus musculus [6] = assay: Inhibition of the Mouse PBQ Writhing at a dose of 20 mg/kg sc after 120 min; conditions: 2 h, route subcutaneous; how it was run: as §1
Mus musculus [7] = assay: Inhibition of the Mouse PBQ Writhing at a dose of 20 mg/kg iv afer 30 min; conditions: 0.5 h; how it was run: as §1
Mus musculus [8] = assay: Compound was tested at a dose of 20 mg/kg administered subcutaneously for a pretreatment time of 120 min for analgesic activity using phenylbenzoquinone (PBQ); conditions: route subcutaneous; how it was run: as §1
Mus musculus [9] = assay: Inhibition of the Mouse PBQ Writhing at a dose of 20 mg/kg ip afer 60 min; conditions: 1 h, route intraperitoneal; how it was run: as §1
Mus musculus [10] = assay: Compound was tested at a dose of 20 mg/kg administered intravenously for a pretreatment time of 10 min; conditions: route intravenous; how it was run: as §1
Mus musculus [11] = assay: Compound was tested at a dose of 20 mg/kg administered intraperitoneally for a pretreatment time of 60 min; conditions: route intraperitoneal; how it was run: as §1
Mus musculus [12] = assay: Inhibition of the Mouse PBQ Writhing at a dose of 20 mg/kg sc after 60 min; conditions: 1 h, route subcutaneous; how it was run: as §1
Mus musculus [13] = assay: Inhibition of the Mouse PBQ Writhing at a dose of 20 mg/kg iv afer 10 min; how it was run: as §1
Mus musculus [14] = assay: Compound was tested at a dose of 5 mg/kg administered subcutaneously for a pretreatment time of 60 min for analgesic activity using phenylbenzoquinone (PBQ); conditions: route subcutaneous; how it was run: as §1
Mus musculus [15] = assay: Compound was tested at a dose of 10 mg/kg administered subcutaneously for a pretreatment time of 60 min for analgesic activity using phenylbenzoquinone (PBQ); conditions: route subcutaneous; how it was run: as §1
Mus musculus [16] = assay: Inhibition of the Mouse PBQ Writhing at a dose of 5 mg/kg sc after 60 min; conditions: 1 h, route subcutaneous; how it was run: as §1
Mus musculus [17] = assay: Inhibition of the Mouse PBQ Writhing at a dose of 10 mg/kg sc after 60 min; conditions: 1 h, route subcutaneous; how it was run: as §1

Structure (SMILES)	inhibition in vivo at 20 mg/kg (Mus musculus [1]) [%]	inhibition in vivo at 20 mg/kg (Mus musculus [2]) [%]	Analgesic activity (Mus musculus [3])	Analgesic activity (Mus musculus [4])	Analgesic activity (Mus musculus [5])	inhibition in vivo at 20 mg/kg (Mus musculus [6]) [%]	inhibition in vivo at 20 mg/kg (Mus musculus [7]) [%]	Analgesic activity (Mus musculus [8])	inhibition in vivo at 20 mg/kg (Mus musculus [9]) [%]	Analgesic activity (Mus musculus [10])	Analgesic activity (Mus musculus [11])	inhibition in vivo at 20 mg/kg (Mus musculus [12]) [%]	inhibition in vivo at 20 mg/kg (Mus musculus [13]) [%]	Analgesic activity (Mus musculus [14])	Analgesic activity (Mus musculus [15])	inhibition in vivo at 5 mg/kg (Mus musculus [16]) [%]	inhibition in vivo at 10 mg/kg (Mus musculus [17]) [%]
CCCCCC(C)Oc1ccc([C@H]2CCC[C@@H](O)C2)c2[nH]ccc12 (some centres undefined)	10	21.6	27.2	16.7	24.4	0	0	32.4	0	24.8	29.2	0	20.3				
CCCCCC(C)Oc1ccc([C@H]2CCC[C@@H](O)C2)c(O)c1 (some centres undefined)			2.9									91.4		23.8	15.3	29.2	54.5
